Source: PubChem BioAssay
RBBP9 inh – human RBBP9 hydrolase inhibition; O75884; recombinant RBBP9, FP-Rh probe fluorescence polarization; inhibition, % at 7.94 µM; 220,000 tested, 0.2% active; AID 1515;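 active means inhibition above the campaign mean of all tested compounds plus 3 SD, cut at about 14% in these data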;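 further: plate controls were DMSO wells with RBBP9 for no effect and wells lacking RBBP9 protein for full effect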
Target sequence (O75884 whole entry, looked up): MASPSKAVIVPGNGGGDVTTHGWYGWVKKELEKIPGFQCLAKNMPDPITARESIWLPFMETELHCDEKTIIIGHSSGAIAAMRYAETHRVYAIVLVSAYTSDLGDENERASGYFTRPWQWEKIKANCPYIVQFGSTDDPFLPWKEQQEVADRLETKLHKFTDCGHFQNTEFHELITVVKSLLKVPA
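System: RBBP9 protein / Buffer or medium: Tris/NaCl buffer pH 8.0 with 0.1% Pluronic / Probe or stimulus: Serine-hydrolase probe FP-Rh, 375 nM pre-mixing / Dosing: 7.94 µM single dose, 0.794% DMSO / Times: enzyme-compound preincubation 30 min, then probe labeling 45 min, 25 °C / Technique: fluorescence polarization (mP), excitation 525 nm, emission 598 nm / Replication: singlicate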
14-3-3 Bad PPI – disrupts binding of bovine 14-3-3 zeta to phospho-Bad peptide | TR-FRET 14-3-3zeta/Dy647-pBad peptide displacement, 1 h | 220,000 tested, 0.71% active | P63103 | inhibition, % at 21.7 µM;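 active means inhibition above about 70%, limit read from the data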;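 further: 0% = full 14-3-3 plus peptide FRET controls and 100% = background without 14-3-3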
Target sequence (P63103 whole entry, looked up): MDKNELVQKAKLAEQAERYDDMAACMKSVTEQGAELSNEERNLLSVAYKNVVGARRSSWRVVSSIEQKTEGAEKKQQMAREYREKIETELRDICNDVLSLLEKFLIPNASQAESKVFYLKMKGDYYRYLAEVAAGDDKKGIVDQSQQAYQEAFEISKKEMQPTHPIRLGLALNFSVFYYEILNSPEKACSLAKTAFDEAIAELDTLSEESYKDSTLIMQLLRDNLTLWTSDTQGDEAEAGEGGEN
NCF1 inh – blocks human p47phox regulatory protein of NADPH oxidases; P14598; p47phox/p22phox peptide binding, fluorescence polarization, 2 h; inhibition, % at 24.7 µM; 220,000 tested, 0.53% active; AID 1274;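 further: 0% = p47phox with labelled peptide and 100% = labelled peptide alone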
eIF4E 4G PPI – inhibitors of eIF4E and eIF4G interaction in translation initiation; TR-FRET eIF4E-eIF4GI(517-606) binding, 2 h; inhibition, % at 21.7 µM; 220,000 tested, 0.37% active; AID 782;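 further: 0% = full FRET control wells and 100% = background wells lacking eIF4GI fragment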
Wee1 stabilizer – inhibitors of human Wee1 degradation; P30291; HeLa Luc-Wee1K328M stability, luciferase luminescence; 100% = proteasome inhibitor MG132 effect; reporter increase, % at 5 µM; 220,000 tested, 1.2% active; AID 1321;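 active means activation above the mean of all tested compounds plus 3 SD, set per screening run, cut at about 8.8% in these data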;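 further: cells exposed to compound for 20 h before luminescence read; 0% = DMSO alone and 100% = MG132 at 30 µM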
Starred values were filed as active, the others as inactive; [ ] = another dose, or the depositor's remark. Most compounds without a hit are left out; they make up all but 2.8% or so of the library.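 How the source made its calls, unless noted: active means inhibition above about 30% (limit read from the data); inactive means the rest.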

How did Cc1ccc2nc(-c3ccc(N4C(=NC(=O)CCC(=O)O)SC5CS(=O)(=O)CC54)cc3)sc2c1 (stereo unspecified) do in these assays?
RBBP9 inh: 0; 14-3-3 Bad PPI: 11; NCF1 inh: -7; eIF4E 4G PPI: 11; Wee1 stabilizer: 2

How did CN(C)S(=O)(=O)c1cccc(NC(=O)CCNC(=O)c2ccccc2Cl)c1 do in these assays?
RBBP9 inh: -5; 14-3-3 Bad PPI: -6; NCF1 inh: -12; eIF4E 4G PPI: 4; Wee1 stabilizer: 0

How did COc1ccccc1-c1nnc(NC(=O)c2ccc3c(c2)OCO3)s1 do in these assays?
RBBP9 inh: -4; 14-3-3 Bad PPI: 71*; NCF1 inh: 28; eIF4E 4G PPI: 9; Wee1 stabilizer: 1

How did COc1ccc(CN2CCOCC2)cc1 do in these assays?
RBBP9 inh: -16; 14-3-3 Bad PPI: 74*; NCF1 inh: -10; eIF4E 4G PPI: -5; Wee1 stabilizer: 0

What do the screens show for `Cc1ccsc1/C=N/NC(=O)CNC(=O)c1ccc(S(=O)(=O)N2CCOCC2)cc1`?
RBBP9 inh: -8; 14-3-3 Bad PPI: 6; NCF1 inh: 0; eIF4E 4G PPI: -3; Wee1 stabilizer: 4

How did CC(C)CC(=O)Nc1ccc(N2CCOCC2)cc1 do in these assays?
RBBP9 inh: -9; 14-3-3 Bad PPI: 8; NCF1 inh: 0; eIF4E 4G PPI: 12; Wee1 stabilizer: 1

How did Cc1ccc(OCC(=O)Nc2ccc(N3CCCC3)cc2)cc1C do in these assays?
RBBP9 inh: 0; 14-3-3 Bad PPI: 74*[fluorescence artefact?]; NCF1 inh: 10; eIF4E 4G PPI: -17; Wee1 stabilizer: 1

What do the screens show for `COC(=O)Cn1c(=NC(=O)c2ccc([N+](=O)[O-])s2)sc2cc(Br)ccc21`?
RBBP9 inh: 0; 14-3-3 Bad PPI: -11; NCF1 inh: 17; eIF4E 4G PPI: -2; Wee1 stabilizer: 2

Results for NC(=O)NC(=O)C[n+]1cccc(/C=N/O)c1 ?
RBBP9 inh: -13; 14-3-3 Bad PPI: -6; NCF1 inh: -5; eIF4E 4G PPI: 0; Wee1 stabilizer: 0

Results for Cc1cc(Br)ccc1OCCN1CC(C)OC(C)C1 (stereo unspecified) ?
RBBP9 inh: -6; 14-3-3 Bad PPI: 33; NCF1 inh: 2; eIF4E 4G PPI: -7; Wee1 stabilizer: 1

How did Cc1ccc(CNC(=O)c2ccc(CN3CCOCC3)cc2)cc1 do in these assays?
RBBP9 inh: 2; 14-3-3 Bad PPI: 24; NCF1 inh: 37*; eIF4E 4G PPI: -8; Wee1 stabilizer: -3

How did C#CC1(NC(=O)NCCCC)CCCCC1 do in these assays?
RBBP9 inh: 13; 14-3-3 Bad PPI: -5; NCF1 inh: 57*; eIF4E 4G PPI: -6; Wee1 stabilizer: 4

How did COc1cc(/C=C(\C#N)C(=O)NCc2ccccc2)ccc1OCc1ccc(C(=O)O)cc1 do in these assays?
RBBP9 inh: -9; 14-3-3 Bad PPI: 5; NCF1 inh: -16; eIF4E 4G PPI: -4; Wee1 stabilizer: 11*

What do the screens show for `CN(CCOc1ccccc1)c1ccc(S(=O)(=O)N2CCCCC2)cn1`?
RBBP9 inh: -7; 14-3-3 Bad PPI: -1; NCF1 inh: -16; eIF4E 4G PPI: 3; Wee1 stabilizer: -1

What do the screens show for `Clc1ccccc1-c1nnc(-c2cccs2)o1`?
RBBP9 inh: -2; 14-3-3 Bad PPI: -12; NCF1 inh: 7; eIF4E 4G PPI: -6; Wee1 stabilizer: 10*

What do the screens show for `CCCCOC(=O)c1ccc(NC(=O)C(=O)NCc2ccccn2)cc1`?
RBBP9 inh: -6; 14-3-3 Bad PPI: -3; NCF1 inh: -8; eIF4E 4G PPI: 0; Wee1 stabilizer: -1

What do the screens show for `COCCCNCCCOc1ccc(Cl)cc1Br`?
RBBP9 inh: -3; 14-3-3 Bad PPI: 74*; NCF1 inh: -19; eIF4E 4G PPI: 3; Wee1 stabilizer: -2

How did NNc1nc2ccc(F)cc2s1 do in these assays?
RBBP9 inh: -4; 14-3-3 Bad PPI: 16; NCF1 inh: -12; eIF4E 4G PPI: 0; Wee1 stabilizer: 3

Results for Cc1cc(C)nc(NS(=O)(=O)c2ccc(NC(=O)COc3ccccc3)cc2)n1 ?
RBBP9 inh: -7; 14-3-3 Bad PPI: 8; NCF1 inh: -7; eIF4E 4G PPI: 1; Wee1 stabilizer: -1

What do the screens show for `COc1cc([N+](=O)[O-])ccc1-c1ccc(/C=N/NC(=O)c2ccccc2O)o1`?
RBBP9 inh: -7; 14-3-3 Bad PPI: 89*; NCF1 inh: -15; eIF4E 4G PPI: 9; Wee1 stabilizer: -2

What do the screens show for `O=C(Nc1ccccc1O)c1csc2c1CCCC2`?
RBBP9 inh: 4; 14-3-3 Bad PPI: -7; NCF1 inh: -6; eIF4E 4G PPI: -2; Wee1 stabilizer: 9.4*

Results for Cc1ccc(CSc2sc(C(=O)c3ccccc3)c(N)c2C#N)cc1 ?
RBBP9 inh: -2; 14-3-3 Bad PPI: -21; NCF1 inh: -12; eIF4E 4G PPI: 5; Wee1 stabilizer: -2

How did CCN(CC)Cc1cc2[nH]c3c4ccc(Cl)cc4ncc3c2cc1OC do in these assays?
RBBP9 inh: -3; 14-3-3 Bad PPI: 9; NCF1 inh: -4; eIF4E 4G PPI: -1; Wee1 stabilizer: -1

Results for Nc1nc(N2CCN(c3ccccc3)CC2)n[nH]1 ?
RBBP9 inh: 5; 14-3-3 Bad PPI: 72*; NCF1 inh: -2; eIF4E 4G PPI: 1; Wee1 stabilizer: -1

How did CCOC(=O)c1ccc(NC(=O)COc2ccc(S(=O)(=O)NC(C)C)cc2)cc1 do in these assays?
RBBP9 inh: -9; 14-3-3 Bad PPI: 72*; NCF1 inh: -8; eIF4E 4G PPI: -5; Wee1 stabilizer: -1

Results for Nc1nc(Nc2ccccc2)nc(NCc2ccccc2)c1[N+](=O)[O-] ?
RBBP9 inh: -2; 14-3-3 Bad PPI: 4; NCF1 inh: -2; eIF4E 4G PPI: 4; Wee1 stabilizer: -3

Results for NC(=O)CCS(=O)(=O)c1ccc(Cl)cc1 ?
RBBP9 inh: 1; 14-3-3 Bad PPI: -1; NCF1 inh: 6; eIF4E 4G PPI: 0; Wee1 stabilizer: 10*

How did c1ccc(CC2=NCCN2)cc1 do in these assays?
RBBP9 inh: 1; 14-3-3 Bad PPI: -1; NCF1 inh: 54*; eIF4E 4G PPI: 0; Wee1 stabilizer: 1

Results for Cc1cc(C)cc(NC2=NCC(=O)N2Cc2ccccc2)c1 ?
RBBP9 inh: -9; 14-3-3 Bad PPI: 72*; NCF1 inh: -15; eIF4E 4G PPI: -1; Wee1 stabilizer: -3

How did N#C/C(=C\c1ccc(C(=O)O)cc1)c1nc2sc3c(c2c(=O)[nH]1)CCCC3 do in these assays?
RBBP9 inh: -1; 14-3-3 Bad PPI: 38; NCF1 inh: 104*; eIF4E 4G PPI: 20; Wee1 stabilizer: -2
